In ChEMBL document CHEMBL2401717, “Synthesis and bioactive evaluation of novel hybrids of metronidazole and berberine as new type of antimicrobial agents and their transportation behavior by human serum albumin” (Bioorg Med Chem, 2013):
In brackets after ≈: the same amount, converted by molar mass.

Assays:
Staphylococcus aureus [1] = assay: Antibacterial activity against methicillin-resistant Staphylococcus aureus N315 after 24 hrs by twofold broth dilution method; format: functional; details: N315, 24 h
Procedure, shortened: (§1)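 MIC by NCCLS-recommended twofold broth microdilution, run in triplicate. Strains: B. subtilis ATCC6633, E. coli DH52, M. luteus ATCC4698, P. vulgaris ATCC6896, S. dysenteriae, S. aureus ATCC25923, MRSA N315, C. albicans ATCC76615, C. mycoderma. References were chloromycin, norfloxacin and berberine for bacteria, and fluconazole for fungi.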

Bacillus subtilis = assay: Antibacterial activity against Bacillus subtilis after 24 hrs by twofold broth dilution method; format: functional; procedure, shortened: as §1
Escherichia coli = assay: Antibacterial activity against Escherichia coli DH52 after 24 hrs by twofold broth dilution method; format: functional; details: DH52, 24 h; procedure, shortened: as §1
Shigella dysenteriae = assay: Antibacterial activity against Shigella dysenteriae after 24 hrs by twofold broth dilution method; format: functional; procedure, shortened: as §1
Pseudomonas aeruginosa = assay: Antibacterial activity against Pseudomonas aeruginosa after 24 hrs by twofold broth dilution method; format: functional
Procedure, shortened: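 Twofold broth dilution in 96-well microplates following NCCLS guidance; MIC read as the endpoint; tests run in triplicate.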

Proteus vulgaris = assay: Antibacterial activity against Proteus vulgaris after 24 hrs by twofold broth dilution method; format: functional; procedure, shortened: as §1
Candida albicans = assay: Antifungal activity against Candida albicans after 24 hrs by twofold broth dilution method; format: functional; procedure, shortened: as §1
Candida = assay: Antifungal activity against Candida mycoderma after 24 hrs by twofold broth dilution method; format: functional; procedure, shortened: as §1
Micrococcus luteus = assay: Antibacterial activity against Micrococcus luteus ATCC 4698 after 24 hrs by twofold broth dilution method; format: functional; details: ATCC 4698, 24 h; procedure, shortened: as §1
Staphylococcus aureus [2] = assay: Antibacterial activity against Staphylococcus aureus ATCC 25923 after 24 hrs by twofold broth dilution method; format: functional; details: ATCC 25923, 24 h; procedure, shortened: as §1
[3] = Solubility of the compound in phosphate buffer at pH 7.5 after 20 hrs by UV spectrophotometry; format: physicochemical
Procedure, shortened: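 Phosphate buffer pH 7.5 added to solid; suspension sonicated 10 min, then shaken at room temperature for 20 h and centrifuged. Supernatant concentration read by UV absorbance against a regression calibration curve (278 and 340 nm).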

[4] = Stability of the compound at 30 to 80 degC after 30 mins by UV spectrophotometry; format: physicochemical; details: 0.5 h
Procedure, shortened: (§2)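 Stability followed by UV spectrometry across pH 6.5–8.5 and temperatures 30–80 °C.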

[5] = Stability of the compound at pH 6.5 to 8.5 after 30 mins by UV spectrophotometry; format: physicochemical; details: buffer, pH 6.5, 0.5 h; procedure, shortened: as §2
[6] = Octanol-water partition coefficient, log P of the compound after 24 hrs by UV-Vis spectrophotometry; format: physicochemical

Row | SMILES | MIC (Staphylococcus aureus [1]) [µg/mL] | MIC (Bacillus subtilis) [µg/mL] | MIC (Escherichia coli) [µg/mL] | MIC (Shigella dysenteriae) [µg/mL] | MIC (Pseudomonas aeruginosa) [µg/mL] | MIC (Proteus vulgaris) [µg/mL] | MIC (Candida albicans) [µg/mL] | MIC (Candida) [µg/mL] | MIC (Micrococcus luteus) [µg/mL] | MIC (Staphylococcus aureus [2]) [µg/mL] | solubility at 20 h [3] [µg/mL] | Stability [4] | Stability [5] | logP at 24 h [6]
1 | O=[N+]([O-])c1cncn1CCN(CCBr)Cc1ccc(Cl)c(Cl)c1 | 32 (≈ 75.8 µM) | 32 (≈ 75.8 µM) | 16 (≈ 37.9 µM) | 8 (≈ 19 µM) | 16 (≈ 37.9 µM) | 32 (≈ 75.8 µM) | 16 (≈ 37.9 µM) | 128 (≈ 303 µM) | 128 (≈ 303 µM) | 32 (≈ 75.8 µM) |  |  |  | 
2 | O=[N+]([O-])c1cncn1CCN(CCBr)Cc1ccccc1Cl | 16 (≈ 41.3 µM) | 8 (≈ 20.6 µM) | 8 (≈ 20.6 µM) | 16 (≈ 41.3 µM) | 16 (≈ 41.3 µM) | 16 (≈ 41.3 µM) | 8 (≈ 20.6 µM) | 32 (≈ 82.5 µM) | 64 (≈ 165 µM) | 8 (≈ 20.6 µM) |  |  |  | 
3 | O=[N+]([O-])c1cncn1CCN(CCBr)Cc1cccc(Cl)c1 | 64 (≈ 165 µM) | 64 (≈ 165 µM) | 64 (≈ 165 µM) | 256 (≈ 660 µM) | 32 (≈ 82.5 µM) | 256 (≈ 660 µM) | 64 (≈ 165 µM) | 64 (≈ 165 µM) | 64 (≈ 165 µM) | 16 (≈ 41.3 µM) |  |  |  | 
4 | O=[N+]([O-])c1cncn1CCN(CCBr)Cc1ccc(Cl)cc1 | 128 (≈ 330 µM) | 64 (≈ 165 µM) | 128 (≈ 330 µM) | 256 (≈ 660 µM) | 64 (≈ 165 µM) | 256 (≈ 660 µM) | 64 (≈ 165 µM) | 128 (≈ 330 µM) | 128 (≈ 330 µM) | 64 (≈ 165 µM) |  |  |  | 
5 | COc1ccc2cc3[n+](cc2c1OCCN(CCn1cnc([N+](=O)[O-])c1)Cc1ccccc1Cl)CCc1cc2c(cc1-3)OCO2.[Cl-] | 16 | 4 | 16 | 16 | 16 | 64 | 8 | 128 | 16 | 4 | 95.1 | Stable | Stable | 0.51
6 | COc1ccc2cc3[n+](cc2c1OCCN(CCn1cnc([N+](=O)[O-])c1)Cc1cccc(Cl)c1)CCc1cc2c(cc1-3)OCO2.[Cl-] | 32 | 32 | 32 | 256 | 64 | 64 | 16 | 32 | 64 | 8 | 50.8 | Stable | Stable | 0.57
7 | COc1ccc2cc3[n+](cc2c1OCCN(CCn1cnc([N+](=O)[O-])c1)Cc1ccc(Cl)cc1)CCc1cc2c(cc1-3)OCO2.[Cl-] | 64 | 64 | 64 | 128 | 64 | 64 | 64 | 16 | 32 | 32 | 64.8 | Stable | Stable | 0.48
8 | COc1ccc2cc3[n+](cc2c1OCCN(CCn1cncc1[N+](=O)[O-])Cc1ccc(Cl)c(Cl)c1)CCc1cc2c(cc1-3)OCO2.[Cl-] | 16 | 16 | 8 | 2 | 8 | 16 | 8 | 64 | 32 | 8 | 80.8 | Stable | Stable | 0.55
9 | COc1ccc2cc3[n+](cc2c1OCCN(CCn1cncc1[N+](=O)[O-])Cc1cccc(Cl)c1)CCc1cc2c(cc1-3)OCO2.[Cl-] | 16 | 32 | 32 | 256 | 16 | 64 | 32 | 32 | 32 | 4 | 71.3 | Stable | Stable | 0.54
10 | COc1ccc2cc3[n+](cc2c1OCCN(CCn1cncc1[N+](=O)[O-])Cc1ccc(Cl)cc1)CCc1cc2c(cc1-3)OCO2.[Cl-] | 32 | 128 | 32 | 32 | 16 | 32 | 32 | 64 | 64 | 16 | 68.1 | Stable | Stable | 0.53
11 | Cc1ncc([N+](=O)[O-])n1CCN(CCBr)Cc1ccc(F)cc1F | 16 (≈ 39.7 µM) | 256 (≈ 635 µM) | 32 (≈ 79.4 µM) | 32 (≈ 79.4 µM) | 64 (≈ 159 µM) | 128 (≈ 317 µM) | 128 (≈ 317 µM) | 128 (≈ 317 µM) | 128 (≈ 317 µM) | 64 (≈ 159 µM) |  |  |  | 
12 | O=[N+]([O-])c1cn(CCN(CCBr)Cc2ccc(F)cc2F)cn1 | 64 (≈ 164 µM) | 64 (≈ 164 µM) | 32 (≈ 82.2 µM) | 16 (≈ 41.1 µM) | 16 (≈ 41.1 µM) | 32 (≈ 82.2 µM) | 32 (≈ 82.2 µM) | 8 (≈ 20.6 µM) | 16 (≈ 41.1 µM) | 32 (≈ 82.2 µM) |  |  |  | 
13 | O=[N+]([O-])c1cn(CCN(CCBr)Cc2ccc(Cl)c(Cl)c2)cn1 | 64 (≈ 152 µM) | 32 (≈ 75.8 µM) | 32 (≈ 75.8 µM) | 16 (≈ 37.9 µM) | 32 (≈ 75.8 µM) | 64 (≈ 152 µM) | 32 (≈ 75.8 µM) | 64 (≈ 152 µM) | 64 (≈ 152 µM) | 32 (≈ 75.8 µM) |  |  |  | 
14 | O=[N+]([O-])c1cn(CCN(CCBr)Cc2ccccc2Cl)cn1 | 64 (≈ 165 µM) | 32 (≈ 82.5 µM) | 32 (≈ 82.5 µM) | 32 (≈ 82.5 µM) | 32 (≈ 82.5 µM) | 64 (≈ 165 µM) | 16 (≈ 41.3 µM) | 128 (≈ 330 µM) | 64 (≈ 165 µM) | 16 (≈ 41.3 µM) |  |  |  | 
15 | O=[N+]([O-])c1cn(CCN(CCBr)Cc2cccc(Cl)c2)cn1 | 128 (≈ 330 µM) | 64 (≈ 165 µM) | 128 (≈ 330 µM) | 256 (≈ 660 µM) | 64 (≈ 165 µM) | 512 (≈ 1320 µM) | 128 (≈ 330 µM) | 128 (≈ 330 µM) | 64 (≈ 165 µM) | 64 (≈ 165 µM) |  |  |  | 
16 | O=[N+]([O-])c1cn(CCN(CCBr)Cc2ccc(Cl)cc2)cn1 | 128 (≈ 330 µM) | 64 (≈ 165 µM) | 128 (≈ 330 µM) | 128 (≈ 330 µM) | 256 (≈ 660 µM) | 128 (≈ 330 µM) | 64 (≈ 165 µM) | 128 (≈ 330 µM) | 128 (≈ 330 µM) | 64 (≈ 165 µM) |  |  |  | 
17 | O=[N+]([O-])c1cncn1CCN(CCBr)Cc1ccc(F)cc1F | 32 (≈ 82.2 µM) | 64 (≈ 164 µM) | 32 (≈ 82.2 µM) | 8 (≈ 20.6 µM) | 8 (≈ 20.6 µM) | 16 (≈ 41.1 µM) | 16 (≈ 41.1 µM) | 4 (≈ 10.3 µM) | 16 (≈ 41.1 µM) | 32 (≈ 82.2 µM) |  |  |  | 
18 | COc1ccc2cc3[n+](cc2c1OC)CCc1cc2c(cc1-3)OCO2.[Cl-] [BERBERINE CHLORIDE] | 128 | > 512 | > 512 | 256 | 256 | 128 | > 512 | 128 | > 512 | 512 |  |  |  | 
19 | NC1CCN(c2c(F)cc3c(=O)c(C(=O)O)cn(C4CC4)c3c2Cl)C1 (stereo not given) [CLINAFLOXACIN] |  |  |  |  | 16 (≈ 43.7 µM) |  |  |  |  |  |  |  |  | 
20 | OC(Cn1cncn1)(Cn1cncn1)c1ccc(F)cc1F [FLUCONAZOLE] |  |  |  |  |  |  | 1 (≈ 3.27 µM) | 4 (≈ 13.1 µM) |  |  |  |  |  | 
21 | CCn1cc(C(=O)O)c(=O)c2cc(F)c(N3CCNCC3)cc21 [NORFLOXACIN] | 8 (≈ 25.1 µM) | 1 (≈ 3.13 µM) | 16 (≈ 50.1 µM) | 4 (≈ 12.5 µM) | 16 (≈ 50.1 µM) | 8 (≈ 25.1 µM) |  |  | 2 (≈ 6.26 µM) | 0.5 (≈ 1.57 µM) |  |  |  | 
